The results in this text go back to ChEMBL document CHEMBL5131470, “Structure-activity and structure-property relationship studies of spirocyclic chromanes with antimalarial activity” (Bioorg Med Chem, 2022).

Series [1] can be described thus: Selectivity index, ratio of EC50 for cytotoxicity against human HepG2 cells to EC50 for antimalarial activity against chloroquine-resistant Plasmodium falciparum Dd2. In kind it is toxicity, cell-based. To be noted: read-out: Ratio EC50. Put shortly:
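Human HepG2 hepatoma cells were seeded at 2,500 cells/well and grown 24 h. Serial dilutions of compound (0–40 μM) were then added for another 48 h. […] SI = EC50(HepG2)/EC50(Dd2).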

The next series relates to Plasmodium falciparum. Briefly: Antimalarial activity against chloroquine-resistant Plasmodium falciparum Dd2 assessed as inhibition of parasite growth incubated for 72 hrs by SYBR green I-based DNA quantification assay. The series is classed as functional, organism-based. To be noted: Dd2, 72 h.
The nature of series [2]: Cytotoxicity against human HepG2 cells assessed as reduction in cell viability incubated for 48 hrs by MTS assay. The series is classed as toxicity, cell-based. The method in brief: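 HepG2 human hepatoma cells were seeded at 2,500 cells/well in 384-well plates and incubated 24 h. Serial compound dilutions (0–40 μM range) were added, then cells were incubated a further 48 h.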
Background: Tetrazolium dyes change colour on reduction, which living cells bring about.

By EC50 is commonly meant the concentration giving half of the maximal effect.

As for `c1ccc(CCN2CCC3(CCc4ccc5ccccc5c4O3)CC2)cc1`, the selectivity ratio in series [1] is > 9.6. Further, in the series with Plasmodium falciparum, the EC50 came out at 2.06 µM. Moreover, the EC50 at 48 h in series [2] is > 20 µM.
In the same order, the values of `OC1CC2(CCN(CCc3ccccc3)CC2)Oc2c1ccc1ccccc21` (stereo not drawn) are > 68.9, 0.32 µM and > 20 µM.
On the same counts, the results for `OC1CC2(CCN(Cc3ccccc3)CC2)Oc2c1ccc1ccccc21` (stereo not drawn) are 5.7, 0.93 µM and 6 µM.
In the same order, the values of `CCN1CCC[C@@]2(CC(O)c3ccc4ccccc4c3O2)C1` (stereo partly drawn) are > 28.8, 0.63 µM and > 20 µM.
For the molecule `CCN1CCC[C@@]2(CC(=O)c3ccc4ccccc4c3O2)C1`, in series [1], the selectivity ratio was < 1.6. Moreover, the EC50 with Plasmodium falciparum is > 2.5 µM. Further, the EC50 at 48 h in series [2] is 8 µM.
For `OC1C[C@]2(CCCN(CCc3ccc(F)c(F)c3)C2)Oc2c1ccc1ccccc21` (stereo partly drawn), the selectivity ratio in series [1] turned out to be 1.9. Also, the EC50 with Plasmodium falciparum was > 2.5 µM. For the same molecule, the EC50 at 48 h in series [2] came out at 6 µM.
Take `Fc1ccc(CCN2CCC3(CCc4ccc5c(c4O3)CCCC5)CC2)cc1F`: the selectivity ratio in series [1] stood at 4. Moreover, the EC50 in the series with Plasmodium falciparum was > 2.5 µM. Besides, in series [2], the EC50 at 48 h is > 20 µM.
As for `O[C@@H](CN1CCC2(CC1)C[C@H](O)c1ccc3ccccc3c1O2)c1ccc(F)c(F)c1`, the selectivity ratio in series [1] was > 15. Moreover, the EC50 in the series on Plasmodium falciparum came out at 1.29 µM. Moreover, the EC50 at 48 h in series [2] was > 20 µM.
On to `O=C1CC2(CCN(CCCc3ccccc3)CC2)Oc2c1ccc1ccccc21`, for which, in series [1], the selectivity ratio was > 36.5. The EC50 with Plasmodium falciparum came out at 0.48 µM. Besides, the EC50 at 48 h in series [2] is > 20 µM.
In the same order, the values of `O=C1C[C@@]2(CCCN(CCc3ccc(F)c(F)c3)C2)Oc2c1ccc1ccccc21` are 34.2, 0.33 µM and 14 µM.
On the same counts, the results for `O=C1C[C@]2(CCCNC2)Oc2c1ccc1ccccc21` are 2.4, 1.2 µM and 4 µM.
With `O=C1CC2(CCN(CCc3ccccc3)CC2)Oc2c1ccc1ccccc21`, the selectivity ratio in series [1] was 14. For the same molecule, the EC50 in the series with Plasmodium falciparum stood at 0.53 µM. For the same molecule, the EC50 at 48 h in series [2] stood at 8 µM.
Take `O=C1CC2(CCN(CCc3ccc(Cl)c(Cl)c3)CC2)Oc2c1ccc1ccccc21`: the EC50 with Plasmodium falciparum was > 2.5 µM.
With `CCN1CCC2(CCc3ccc4c(c3O2)CCCC4)CC1`, the selectivity ratio in series [1] is < 1. Further, in the series with Plasmodium falciparum, the EC50 is > 2.5 µM. Further, the EC50 at 48 h in series [2] turned out to be 5 µM.
On to `OC(CN1CCC2(CC1)CC(O)c1ccc3ccccc3c1O2)c1ccc(Cl)c(Cl)c1` (stereo not drawn), for which the EC50 with Plasmodium falciparum amounted to 1.84 µM.
For `O=C1CC2(CCN(Cc3ccccc3)CC2)Oc2c1ccc1ccccc21`, the selectivity ratio in series [1] worked out at 4. The EC50 in the series with Plasmodium falciparum is > 2.5 µM. The EC50 at 48 h in series [2] was 11 µM.
Consider `O=C1C[C@]2(CCCN(CCc3ccc(F)c(F)c3)C2)Oc2c1ccc1ccccc21`, for which the selectivity ratio in series [1] was 5.8. Moreover, the EC50 in the series with Plasmodium falciparum was 1.84 µM. Also, in series [2], the EC50 at 48 h came out at 10 µM.
On the same counts, the results for `O[C@H](CN1CCC2(CC1)C[C@@H](O)c1ccc3ccccc3c1O2)c1ccc(F)c(F)c1` are < 7, > 2.5 µM and 17 µM.
Turning to `O=C1C[C@@]2(CCCNC2)Oc2c1ccc1ccccc21`, the selectivity ratio in series [1] came out at 9. The concentration for a half-maximal effect (EC50) in the series with Plasmodium falciparum is 0.63 µM. Besides, the EC50 at 48 h in series [2] was determined as 5 µM.
On the same counts, the results for `Fc1ccc(CCN2CCC3(C=Cc4ccc5ccccc5c4O3)CC2)cc1F` are 7.2, 1.98 µM and 13 µM.
On the same counts, the results for `c1cc2c(c3c1CCCC3)OC1(CCNCC1)CC2` are 4, > 2.5 µM and > 20 µM.
In the same order, the values of `CCN1CCC[C@]2(CC(=O)c3ccc4ccccc4c3O2)C1` are 1.3, > 2.5 µM and 5 µM.
Consider `O=C1CC2(CCN(CC(O)c3ccc(Cl)c(Cl)c3)CC2)Oc2c1ccc1ccccc21` (stereo not drawn), for which the EC50 with Plasmodium falciparum was > 2.5 µM.
